Assay results published in ChEMBL document CHEMBL5724801, “EUbOPEN Chemogenomics Library - Multiplex” (2024).
“And” between values parts separate entries of the source, which are not always exact repeats. Identical values can stand only once.

Test system: Fibroblast
Experiment: Multiplex assay against human fibroblast
Format: toxicity, cell-based
Summary of the method: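 Cells stained live at seeding with Hoechst33342, BioTracker Green Microtubule Cytoskeleton Dye, MitoTracker Red and Annexin V Alexa Fluor 680 were imaged on a CQ1 microscope at 37°C and 5% CO2 after compound addition. Their classification by CellPathfinder machine-learning gating ran from Hoechst high-intensity objects versus normal cells, to healthy, pyknosed or fragmented nuclei among normal cells, to mitotic or apoptotic among pyknosed cells. Tubulin, mitochondrial-mass and membrane-permeability phenotypes are per cents of healthy-nucleus cells.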

[1] = 12 h, 1 µM, compound concentration 1 uM
[2] = 12 h, 10 µM, compound concentration 10 uM
[3] = 24 h, 1 µM, compound concentration 1 uM
[4] = 24 h, 10 µM, compound concentration 10 uM
[5] = 48 h, 1 µM, compound concentration 1 uM
[6] = 48 h, 10 µM, compound concentration 10 uM

CC(C)(O)c1cnc(N2C[C@@]3(CCC[C@](C)(Cn4cnc5ccc(C#N)cc54)C3)OC2=O)cn1 [GSK2798745]
Population Apoptotic (%) [1]: 7.14% and 16.22% | Population Fragmented Nuclei (%) [1]: 12.71% and 8% | Population Healthy Nuclei (%) [1]: 63.56% and 75.56% | Population Hoechst High Intensity Objects (%) [1]: 0% | Population Membrane Permeable-Phenotype (%) [1]: 4% and 4.12% | Population Mitochondria Different-Phenotype (%) [1]: 13.33% and 10.59% | Population Mitotic Cells (%) [1]: 92.86% and 83.78% | Population Normal (%) [1]: 100% | Population Pyknosed Nuclei (%) [1]: 23.73% and 16.44% | Population Tubulin-Different-Phenotype (%) [1]: 16% and 20% | Total Cell Count [1]: 118 and 225 | Population Apoptotic (%) [2]: 11.76% and 21.62% | Population Fragmented Nuclei (%) [2]: 16.26% and 5.53% | Population Healthy Nuclei (%) [2]: 50.25% and 77.42% | Population Hoechst High Intensity Objects (%) [2]: 0% | Population Membrane Permeable-Phenotype (%) [2]: 14.71% and 12.5% | Population Mitochondria Different-Phenotype (%) [2]: 18.63% and 22.62% | Population Mitotic Cells (%) [2]: 88.24% and 78.38% | Population Normal (%) [2]: 100% | Population Pyknosed Nuclei (%) [2]: 33.5% and 17.05% | Population Tubulin-Different-Phenotype (%) [2]: 52.94% and 55.95% | Total Cell Count [2]: 203 and 217 | Population Apoptotic (%) [3]: 9.09% and 21.05% | Population Fragmented Nuclei (%) [3]: 14.29% and 4.76% | Population Healthy Nuclei (%) [3]: 65.22% and 87.01% | Population Hoechst High Intensity Objects (%) [3]: 0% | Population Membrane Permeable-Phenotype (%) [3]: 1.9% and 5.97% | Population Mitochondria Different-Phenotype (%) [3]: 4.76% and 5.97% | Population Mitotic Cells (%) [3]: 90.91% and 78.95% | Population Normal (%) [3]: 100% | Population Pyknosed Nuclei (%) [3]: 20.5% and 8.23% | Population Tubulin-Different-Phenotype (%) [3]: 16.19% and 21.89% | Total Cell Count [3]: 161 and 231 | Population Apoptotic (%) [4]: 11.11% and 25.81% | Population Fragmented Nuclei (%) [4]: 15.38% and 6.88% | Population Healthy Nuclei (%) [4]: 68.33% and 78.9% | Population Hoechst High Intensity Objects (%) [4]: 0% | Population Membrane Permeable-Phenotype (%) [4]: 9.93% and 5.81% | Population Mitochondria Different-Phenotype (%) [4]: 12.58% and 22.09% | Population Mitotic Cells (%) [4]: 88.89% and 74.19% | Population Normal (%) [4]: 100% | Population Pyknosed Nuclei (%) [4]: 16.29% and 14.22% | Population Tubulin-Different-Phenotype (%) [4]: 52.32% and 62.21% | Total Cell Count [4]: 221 and 218 | Population Fragmented Nuclei (%) [5]: 10.86% and 4.58% | Population Healthy Nuclei (%) [5]: 82.29% and 90.83% | Population Hoechst High Intensity Objects (%) [5]: 0% | Population Membrane Permeable-Phenotype (%) [5]: 0% and 4.13% | Population Mitotic Cells (%) [5]: 91.67% and 63.64% | Population Normal (%) [5]: 100% | Population Pyknosed Nuclei (%) [5]: 6.86% and 4.58% | Population Tubulin-Different-Phenotype (%) [5]: 12.5% and 17.89% | Total Cell Count [5]: 175 and 240 | Population Apoptotic (%) [6]: 14.29% and 42.11% | Population Fragmented Nuclei (%) [6]: 11.06% and 7.96% | Population Healthy Nuclei (%) [6]: 78.85% and 83.63% | Population Hoechst High Intensity Objects (%) [6]: 0% | Population Membrane Permeable-Phenotype (%) [6]: 4.27% and 11.64% | Population Mitochondria Different-Phenotype (%) [6]: 21.95% and 10.05% | Population Mitotic Cells (%) [6]: 85.71% and 57.89% | Population Normal (%) [6]: 100% | Population Pyknosed Nuclei (%) [6]: 10.1% and 8.41% | Population Tubulin-Different-Phenotype (%) [6]: 44.51% and 59.79% | Total Cell Count [6]: 208 and 226

O=C(NCCN1CCC(n2c(=O)[nH]c3cc(Cl)ccc32)CC1)c1ccc(F)cc1 [HALOPEMIDE]
Population Apoptotic (%) [1]: 32% and 44% | Population Fragmented Nuclei (%) [1]: 11% and 27% | Population Healthy Nuclei (%) [1]: 62% and 43% | Population Hoechst High Intensity Objects (%) [1]: 0% and 7% | Population Membrane Permeable-Phenotype (%) [1]: 1% and 10% | Population Mitochondria Different-Phenotype (%) [1]: 10% and 0% | Population Mitotic Cells (%) [1]: 67% and 56% | Population Normal (%) [1]: 99% and 92% | Population Pyknosed Nuclei (%) [1]: 26% and 29% | Population Tubulin-Different-Phenotype (%) [1]: 29% and 56% | Total Cell Count [1]: 120 and 92 | Population Apoptotic (%) [2]: 55% and 31% | Population Fragmented Nuclei (%) [2]: 15% and 24% | Population Healthy Nuclei (%) [2]: 54% and 34% | Population Hoechst High Intensity Objects (%) [2]: 3% and 4% | Population Membrane Permeable-Phenotype (%) [2]: 0% and 6% | Population Mitochondria Different-Phenotype (%) [2]: 17% and 14% | Population Mitotic Cells (%) [2]: 44% and 68% | Population Normal (%) [2]: 96% and 95% | Population Pyknosed Nuclei (%) [2]: 30% and 41% | Population Tubulin-Different-Phenotype (%) [2]: 77% and 87% | Total Cell Count [2]: 204 and 148 | Population Apoptotic (%) [3]: 58% and 37% | Population Fragmented Nuclei (%) [3]: 16% and 32% | Population Healthy Nuclei (%) [3]: 69% and 41% | Population Hoechst High Intensity Objects (%) [3]: 3% and 10% | Population Membrane Permeable-Phenotype (%) [3]: 1% and 5% | Population Mitochondria Different-Phenotype (%) [3]: 9% and 8% | Population Mitotic Cells (%) [3]: 41% and 62% | Population Normal (%) [3]: 96% and 90% | Population Pyknosed Nuclei (%) [3]: 13% and 26% | Population Tubulin-Different-Phenotype (%) [3]: 38% and 59% | Total Cell Count [3]: 128 and 100 | Population Apoptotic (%) [4]: 67% and 41% | Population Fragmented Nuclei (%) [4]: 23% and 26% | Population Healthy Nuclei (%) [4]: 51% and 38% | Population Hoechst High Intensity Objects (%) [4]: 5% and 6% | Population Membrane Permeable-Phenotype (%) [4]: 0% and 12% | Population Mitochondria Different-Phenotype (%) [4]: 28% and 32% | Population Mitotic Cells (%) [4]: 32% and 58% | Population Normal (%) [4]: 95% and 93% | Population Pyknosed Nuclei (%) [4]: 24% and 35% | Population Tubulin-Different-Phenotype (%) [4]: 78% and 94% | Total Cell Count [4]: 220 and 140 | Population Apoptotic (%) [5]: 52% and 35% | Population Fragmented Nuclei (%) [5]: 14% and 38% | Population Healthy Nuclei (%) [5]: 68% and 43% | Population Hoechst High Intensity Objects (%) [5]: 3% and 4% | Population Membrane Permeable-Phenotype (%) [5]: 4% and 14% | Population Mitochondria Different-Phenotype (%) [5]: 7% and 4% | Population Mitotic Cells (%) [5]: 47% and 64% | Population Normal (%) [5]: 96% and 95% | Population Pyknosed Nuclei (%) [5]: 17% | Population Tubulin-Different-Phenotype (%) [5]: 36% and 63% | Total Cell Count [5]: 128 and 99 | Population Apoptotic (%) [6]: 80% and 48% | Population Fragmented Nuclei (%) [6]: 32% and 35% | Population Healthy Nuclei (%) [6]: 50% and 45% | Population Hoechst High Intensity Objects (%) [6]: 10% and 5% | Population Membrane Permeable-Phenotype (%) [6]: 0% and 10% | Population Mitochondria Different-Phenotype (%) [6]: 35% and 15% | Population Mitotic Cells (%) [6]: 19% and 52% | Population Normal (%) [6]: 89% and 94% | Population Pyknosed Nuclei (%) [6]: 17% and 19% | Population Tubulin-Different-Phenotype (%) [6]: 77% and 96% | Total Cell Count [6]: 229 and 136

c1cc(OCCCN2CCCCC2)ccc1CN1CCCCC1 [JNJ-5207852]
Population Apoptotic (%) [1]: 37% and 26% | Population Fragmented Nuclei (%) [1]: 15% and 24% | Population Healthy Nuclei (%) [1]: 64% and 51% | Population Hoechst High Intensity Objects (%) [1]: 1% and 7% | Population Membrane Permeable-Phenotype (%) [1]: 0% and 8% | Population Mitochondria Different-Phenotype (%) [1]: 2% and 5% | Population Mitotic Cells (%) [1]: 62% and 73% | Population Normal (%) [1]: 98% and 92% | Population Pyknosed Nuclei (%) [1]: 20% and 23% | Population Tubulin-Different-Phenotype (%) [1]: 26% and 49% | Total Cell Count [1]: 181 and 153 | Population Apoptotic (%) [2]: 50% and 43% | Population Fragmented Nuclei (%) [2]: 22% and 36% | Population Healthy Nuclei (%) [2]: 68% and 42% | Population Hoechst High Intensity Objects (%) [2]: 1% | Population Membrane Permeable-Phenotype (%) [2]: 0% and 12% | Population Mitochondria Different-Phenotype (%) [2]: 6% and 10% | Population Mitotic Cells (%) [2]: 50% and 56% | Population Normal (%) [2]: 98% | Population Pyknosed Nuclei (%) [2]: 9% and 20% | Population Tubulin-Different-Phenotype (%) [2]: 35% and 60% | Total Cell Count [2]: 193 and 114 | Population Apoptotic (%) [3]: 38% and 33% | Population Fragmented Nuclei (%) [3]: 18% and 28% | Population Healthy Nuclei (%) [3]: 66% and 51% | Population Hoechst High Intensity Objects (%) [3]: 2% and 5% | Population Membrane Permeable-Phenotype (%) [3]: 0% and 5% | Population Mitochondria Different-Phenotype (%) [3]: 2% and 6% | Population Mitotic Cells (%) [3]: 61% and 66% | Population Normal (%) [3]: 97% and 95% | Population Pyknosed Nuclei (%) [3]: 15% and 19% | Population Tubulin-Different-Phenotype (%) [3]: 23% and 55% | Total Cell Count [3]: 176 and 160 | Population Apoptotic (%) [4]: 60% and 41% | Population Fragmented Nuclei (%) [4]: 24% and 45% | Population Healthy Nuclei (%) [4]: 65% and 38% | Population Hoechst High Intensity Objects (%) [4]: 1% and 5% | Population Membrane Permeable-Phenotype (%) [4]: 0% and 4% | Population Mitochondria Different-Phenotype (%) [4]: 6% and 13% | Population Mitotic Cells (%) [4]: 40% and 58% | Population Normal (%) [4]: 99% and 94% | Population Pyknosed Nuclei (%) [4]: 10% and 15% | Population Tubulin-Different-Phenotype (%) [4]: 34% and 67% | Total Cell Count [4]: 201 and 118 | Population Apoptotic (%) [5]: 70% and 44% | Population Fragmented Nuclei (%) [5]: 18% and 32% | Population Healthy Nuclei (%) [5]: 63% and 48% | Population Hoechst High Intensity Objects (%) [5]: 2% and 4% | Population Membrane Permeable-Phenotype (%) [5]: 0% and 5% | Population Mitochondria Different-Phenotype (%) [5]: 2% | Population Mitotic Cells (%) [5]: 29% and 55% | Population Normal (%) [5]: 97% and 95% | Population Pyknosed Nuclei (%) [5]: 17% and 18% | Population Tubulin-Different-Phenotype (%) [5]: 23% and 50% | Total Cell Count [5]: 184 and 160 | Population Apoptotic (%) [6]: 55% and 30% | Population Fragmented Nuclei (%) [6]: 19% and 48% | Population Healthy Nuclei (%) [6]: 70% and 41% | Population Hoechst High Intensity Objects (%) [6]: 2% and 3% | Population Membrane Permeable-Phenotype (%) [6]: 0% and 5% | Population Mitochondria Different-Phenotype (%) [6]: 2% and 11% | Population Mitotic Cells (%) [6]: 44% and 69% | Population Normal (%) [6]: 97% and 96% | Population Pyknosed Nuclei (%) [6]: 9% and 10% | Population Tubulin-Different-Phenotype (%) [6]: 34% and 66% | Total Cell Count [6]: 189 and 132
